Experimental data: PMC4618637 (Pharmacology Research & Perspectives, 2015)
Like-named read-outs stand apart in the source and are kept apart here. Each block holds one compound with its values, some of them ahead of it.

Columns and labels:
[1] = assay type: in vivo; details: human ileal effluent 4 h after 5 g TU-100 oral
How it was run: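 Subjects were 10 ileostomy patients (2 male, 8 female), with stoma made at least 2 weeks prior and normal small intestine by enteroscopy. Those given kampo medicine within 4 weeks were excluded. A new bag was fitted, then 5 g TU-100 drug product (0.42 g drug substance) was taken, followed by an unrestricted breakfast. Effluent was collected at 4 h and frozen at −80°C. Liquid–liquid extraction used pH 5.0 ammonium acetate/PEG, methanol and internal standard, with or without β-glucuronidase (final 0.1 U/μL, 37°C), before LC-MS/MS. Results were expressed as % of ingested amount.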

[2] = assay type: in vivo, rat; details: for Effect of β-glucuronidase treatment on blood concentrations: rat blood, data not shown
How it was run: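 Male Sprague Dawley rats (7 weeks, 274.2–317.7 g) were fasted 16 h and had jugular vein catheters placed 2 days earlier. Single oral TU-100 drug substance was given at 0.3 g/kg with 2.4 g/kg maltose (n = 5), or 0.9 g/kg with 7.2 g/kg maltose for 6G/6S. Plasma was taken at 0.083–24 h and analysed by LC-MS/MS after acetonitrile/methanol precipitation with internal standard. Cmax observed; AUC0–last; t1/2 = ln2/ke.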

[3] = Recovery of TU-100 ingredients in small intestinal luminal contents; assay type: in vivo, rat; details: for Effect of β-glucuronidase treatment on luminal amounts: rat small intestinal contents
How it was run: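 Fasted male Sprague Dawley rats (n = 3 per time) were killed 0.083–4 h after oral TU-100 with maltose. The small intestine was ligated into quarters (sites 1–4, oral to anal), and contents were collected with cold water to 10 mL and stored at −80°C. Aliquots, with or without β-glucuronidase (final 0.1 U/μL, pH 6.0, 37°C), were mixed with HBSS/30% acetonitrile and internal standard, then analysed by LC-MS/MS. Amount per site was expressed as % of dosed ingredient; mean ± SD.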

[4] = Portal blood pharmacokinetics of TU-100 ingredients after single oral TU-100; assay type: in vivo, rat
How it was run: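 Purchased male Sprague Dawley rats with hepatic portal vein catheters were fasted 16 h. They received oral TU-100 drug substance at 0.3 g/kg plus 2.4 g/kg maltose (n = 5). Portal plasma was sampled at 0.083, 0.25, 0.5, 1, 2, 4, 8 and 24 h and stored at −80°C. Samples were protein-precipitated with internal standard, optionally treated with β-glucuronidase (final 0.1 U/μL, pH 6.0, 37°C), then run on LC-MS/MS. Cmax and tmax were observed; AUC0–last was taken to the last detected time; values mean ± SD.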

[5] = isotope-labeled 6S administered orally; ref Asami et al. [2010]; cited from earlier work
[6] = male, Sprague Dawley, rat, plasma from peripheral blood, po, 0.9 g/kg
[7] = male, Sprague Dawley, rat, plasma from portal blood, po, 0.3 g/kg
[8] = rat peripheral blood, oral TU-100 0.3 g/kg, untreated, mean ± SD, n = 5
[9] = all sites, all rats, all time points, data not shown
[10] = male, Sprague Dawley, rat, plasma from peripheral blood, po, 0.3 g/kg
[11] = site 3 and 4, at 30 min and 1 h (Fig. 2)
[12] = site 4, at 2 h and 4 h (Fig. 2)

- % of ingested TU-100, Median ([1]; β-glucuronidase treatment −): B.L.Q
- AUC [2, 6]: 0.974 ± 0.839 ng·h/mL
- AUC(0-t) [2, 6]: 0.974 ± 0.839 ng·h/mL
- Cmax [2, 6]: 0.676 ± 0.479 ng/mL
- Tmax [2, 6]: 0.466 ± 0.857 h
- 6G in luminal contents as % of the ingested amount ([3]; all sites, at 30 min (Fig. 3)): below 2%
- Unconjugated 6G in luminal contents as % of the ingested amount ([3]; sites 3 and/or 4, after 1 h (Fig. 3)): 2–3%
- AUC [4, 7]: 59.7 ± 40.4 ng·h/mL
- AUC(0-t) [4, 7]: 59.7 ± 40.4 ng·h/mL
- Cmax [4, 7]: 38.3 ± 31.8 ng/mL
- Tmax [4, 7]: 1.31 ± 1.8 h
- half-life [4, 7]: 1.79 h
- Peak concentration of 6G and its conjugates relative to that of HAS ([4]; rat portal blood): about one-fifth
SMILES: CCCCC[C@H](O)CC(=O)CCc1ccc(O)c(OC)c1 [6G, [6]-gingerol]

- % of ingested TU-100, Max ([1]; β-glucuronidase treatment +): 0.8%
- % of ingested TU-100, Median ([1]; β-glucuronidase treatment +): 0.4%
- % of ingested TU-100, Median ([1]; β-glucuronidase treatment −): B.L.Q
- Presence of 6S and its conjugates in luminal contents ([3]; all sites, all rats, all time points (Fig. 3)): virtually absent
- Portal blood levels of 6S and its conjugates relative to 6G/6G conjugates ([4]; rat portal blood): approximately one tenth
- Concentrations of 6S and its conjugates in the portal blood ([4]; rat portal blood after oral TU-100): below 20 ng/mL
SMILES: CCCCC/C=C/C(=O)CCc1ccc(O)c(OC)c1 [6S, [6]-shogaol]
- Isotope labels recovered in the urine [5]: about 90%

- % of ingested TU-100, Max ([1]; β-glucuronidase treatment +): 9.1%
- % of ingested TU-100, Median ([1]; β-glucuronidase treatment +): 4.3%
- % of ingested TU-100, Median ([1]; β-glucuronidase treatment −): B.L.Q
SMILES: CCCCCCCCC[C@H](O)CC(=O)CCc1ccc(O)c(OC)c1 [10G, [10]-gingerol]

- % of ingested TU-100, Max ([1]; β-glucuronidase treatment +): 3.5%
- % of ingested TU-100, Median ([1]; β-glucuronidase treatment +): 0.8%
- % of ingested TU-100, Median ([1]; β-glucuronidase treatment −): B.L.Q
SMILES: CCCCCCCCC/C=C/C(=O)CCc1ccc(O)c(OC)c1 [10S, [10]-shogaol]

- % of ingested TU-100, Max ([1]; β-glucuronidase treatment −): 68.1%
- % of ingested TU-100, Median ([1]; β-glucuronidase treatment −): 4.1%
SMILES: C/C=C/C=C/C=C\CC/C=C/C=C/C(=O)NCC(C)C [GS, γ-sanshool]

- % of ingested TU-100, Max ([1]; β-glucuronidase treatment −): 0.4%
- % of ingested TU-100, Median ([1]; β-glucuronidase treatment −): B.L.Q
- Effect of β-glucuronidase treatment on blood concentrations [2]: no effect
- AUCall [2, 8]: 951 ± 264 ng·h/mL
- AUClast [2, 8]: 951 ± 264 ng·h/mL
- Cmax [2, 8]: 778 ± 276 ng/mL
- Tmax [2, 8]: 0.283 ± 0.209 h
- t1/2 [2, 8]: 3.01 ± 2.90 h
- Time for blood concentration to reach almost 0 ([2]; rat portal and peripheral blood): ≤ 5 h
- Level in luminal contents as % of the ingested amount [3, 9]: < 1%
- Level in small intestinal luminal contents [3, 9]: below 10 μg/site
SMILES: C/C=C/C=C/C=C\CC/C=C/C(=O)NCC(C)(C)O [HAS, hydroxy-α-sanshool]

- % of ingested TU-100, Median ([1]; β-glucuronidase treatment −): B.L.Q
- Effect of β-glucuronidase treatment on blood concentrations [2]: no effect
- Level in luminal contents as % of the ingested amount [3, 9]: < 1%
- Level in small intestinal luminal contents [3, 9]: below 10 μg/site
SMILES: C/C=C/C=C/C=C/CC/C=C/C(=O)NCC(C)(C)O [HBS, hydroxy-β-sanshool]

- % of ingested TU-100, Max ([1]; β-glucuronidase treatment −): 77.5%
- % of ingested TU-100, Median ([1]; β-glucuronidase treatment −): 59.1%
- Tmax ([2]; male, Sprague Dawley, rat, plasma (peripheral and portal blood), oral, 0.3 g/kg): ~4 h
- AUC [2, 10]: 34.3 ± 12 ng·h/mL
- AUC(0-t) [2, 10]: 34.3 ± 12 ng·h/mL
- Cmax [2, 10]: 2.12 ± 0.759 ng/mL
- Tmax [2, 10]: 4.8 ± 1.79 h
- Effect of β-glucuronidase treatment on blood concentrations [2]: no effect
- Effect of β-glucuronidase treatment on luminal amounts [3]: did not have a significant effect
- Level in luminal contents as % of the ingested amount [3, 11]: around 10%
- Level in luminal contents as % of the ingested amount [3, 12]: ~50%
- AUC [4, 7]: 28.7 ± 6.29 ng·h/mL
- AUC(0-t) [4, 7]: 28.7 ± 6.29 ng·h/mL
- Cmax [4, 7]: 2.1 ± 1.13 ng/mL
- Tmax [4, 7]: 6 ± 2.31 h
SMILES: CC(C)=CCC[C@](C)(O[C@@H]1O[C@H](CO[C@@H]2O[C@H](CO)[C@@H](O)[C@H](O)[C@H]2O)[C@@H](O)[C@H](O)[C@H]1O)[C@H]1CC[C@]2(C)[C@@H]1[C@H](O)C[C@@H]1[C@@]3(C)CC[C@H](O[C@@H]4O[C@H](CO)[C@@H](O)[C@H](O)[C@H]4O[C@@H]4O[C@H](CO)[C@@H](O)[C@H](O)[C@H]4O)C(C)(C)[C@@H]3CC[C@]12C [Rb1, ginsenoside Rb1]

- % of ingested TU-100, Max ([1]; β-glucuronidase treatment −): 114.0%
- % of ingested TU-100, Median ([1]; β-glucuronidase treatment −): 91.5%
- Blood concentrations ([2]; rat blood after oral TU-100): too low to obtain reliable data
- Effect of β-glucuronidase treatment on luminal amounts [3]: did not have a significant effect
- Level in luminal contents as % of the ingested amount [3, 11]: around 10%
- Level in luminal contents as % of the ingested amount [3, 12]: ~30%
SMILES: CC(C)=CCC[C@](C)(O[C@@H]1O[C@H](CO)[C@@H](O)[C@H](O)[C@H]1O)[C@H]1CC[C@]2(C)[C@@H]1[C@H](O)C[C@@H]1[C@@]3(C)CC[C@H](O)C(C)(C)[C@@H]3[C@@H](O[C@@H]3O[C@H](CO)[C@@H](O)[C@H](O)[C@H]3O)C[C@]12C [Rg1, ginsenoside Rg1]
